Active and inactive are the calls of the source. The calls are words filed in the database; no cut-off is given here.
Key:
[1] = target: T1, Mu-type opioid receptor (Mus musculus, UniProt P42866); assay: Binding affinity to mouse mu opioid receptor expressed in CHO cell membrane assessed as [35S]GTPgammaS binding incubated for 1.5 hrs by liquid scintillation counter analysis; format: cell membranes
Procedure, shortened: (§1)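 MOR [35S]GTPγS functional assay in MOR-CHO membranes (Bmax about 2.5–4 pmol/mg). Efficacy is expressed as % of the maximal stimulation by full agonist DAMGO.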

[2] = target: Mu-type opioid receptor (Mus musculus) (UniProt P42866); assay: Binding affinity to mouse mu opioid receptor expressed in CHO cell membrane assessed as stimulation of [35S]-GTPgammaS binding by measuring maximal efficacy incubated for 1.5 hrs by scintillation spectroscopy analysis relative DAMGO; format: cell membranes; procedure, shortened: as §1
[3] = target: T1, Mu-type opioid receptor; assay: Binding affinity to mouse mu opioid receptor expressed in CHO cell membrane assessed as inhibition constant incubated for 1.5 hrs by competitive radioligand binding assay; format: cell membranes
[4] = test system: Mus musculus; assay: Antinociceptive activity in Swiss Webster mouse assessed as inhibition of morphine induced latency to tail withdrawal at 10 mg/kg, sc preincubated for 5 mins followed by morphine addition and measured after 20 mins by warm water tail immersion assay; format: functional, organism-based; conditions: time 25.0 min
Procedure, shortened: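 Male Swiss-Webster mice (n = 5). Compound is given s.c. at time 0 (10 mg/kg in the single-dose screen, a dose range for AD50), and morphine 10 mg/kg follows 5 min later. Tail flick is tested in 56 ± 0.1 °C water 20 min after morphine and scored as % MPE. Saline and morphine alone are the controls.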

[5] = species on record: Mus musculus; assay: Selectivity ratio, ratio of Ki for binding affinity to mouse kappa opioid receptor expressed in CHO cell membrane to Ki for binding affinity to mouse mu opioid receptor expressed in CHO cell membrane
[6] = Selectivity ratio, ratio of Ki for binding affinity to human delta opioid receptor expressed in CHO cell membrane to Ki for binding affinity to mouse mu opioid receptor expressed in CHO cell membrane
[7] = target: Kappa-type opioid receptor (Mus musculus, UniProt P33534); assay: Binding affinity to mouse kappa opioid receptor expressed in CHO cell membrane assessed as inhibition constant incubated for 1.5 hrs by competitive radioligand binding assay; format: cell membranes

| Structure (SMILES) | EC50 [1] | Emax [2] | Ki [3] | Activity [4] | Ratio Ki [5] | Ratio Ki [6] | Ki [7] | Emax ([2]; filed as modulator) |
| --- | --- | --- | --- | --- | --- | --- | --- | --- |
| O=C(N[C@H]1CC[C@@]2(O)[C@H]3Cc4ccc(O)c5c4[C@@]2(CCN3CC2CC2)[C@H]1O5)c1cccc2c(C3CCCCC3)c[nH]c12 | 2.62 nM | 20.5% | 2.11 nM | inactive | 4.6 | 8.9 | 9.65 nM | – |
| CC(=O)Nc1c[nH]c2c(C(=O)N[C@@H]3CC[C@@]4(O)[C@H]5Cc6ccc(O)c7c6[C@@]4(CCN5CC4CC4)[C@H]3O7)cccc12 | 0.88 nM | 8.84% | 0.27 nM | inactive | 24.4 | 116 | 6.52 nM | – |
| O=C(N[C@@H]1CC[C@@]2(O)[C@H]3Cc4ccc(O)c5c4[C@@]2(CCN3CC2CC2)[C@H]1O5)c1cccc2cc(-c3ccccc3)[nH]c12 | 5.44 nM | 10.2% | 3.26 nM | inactive | 0.4 | 7.3 | 1.14 nM | – |
| O=C(N[C@@H]1CC[C@@]2(O)[C@H]3Cc4ccc(O)c5c4[C@@]2(CCN3CC2CC2)[C@H]1O5)c1cccc2c(C3CCCC3)c[nH]c12 | – | 21.3% | 1.45 nM | inactive | 7.5 | 6.8 | 10.8 nM | – |
| O=Cc1c[nH]c2c(C(=O)N[C@H]3CC[C@@]4(O)[C@H]5Cc6ccc(O)c7c6[C@@]4(CCN5CC4CC4)[C@H]3O7)cccc12 | 0.89 nM | 8.24% | 0.25 nM | inactive | 11.3 | 47.5 | 2.82 nM | – |
| O=C(N[C@H]1CC[C@@]2(O)[C@H]3Cc4ccc(O)c5c4[C@@]2(CCN3CC2CC2)[C@H]1O5)c1cccc2c(C3CCCC3)c[nH]c12 | 2.05 nM | 12.3% | 2.66 nM | inactive | 7.9 | 10.6 | 21.1 nM | – |
| O=C(N[C@H]1CC[C@@]2(O)[C@H]3Cc4ccc(O)c5c4[C@@]2(CCN3CC2CC2)[C@H]1O5)c1cccc2c(-c3ccccc3)c[nH]c12 | 1.85 nM | 5.57% | 2.37 nM | inactive | 5.7 | 6.3 | 13.4 nM | – |
| CC(=O)c1c[nH]c2c(C(=O)N[C@@H]3CC[C@@]4(O)[C@H]5Cc6ccc(O)c7c6[C@@]4(CCN5CC4CC4)[C@H]3O7)cccc12 | 204 nM | 10.9% | > 50 nM | inactive | – | – | 15.6 nM | – |
| O=C(N[C@@H]1CC[C@@]2(O)[C@H]3Cc4ccc(O)c5c4[C@@]2(CCN3CC2CC2)[C@H]1O5)c1cccc2cc(Cl)[nH]c12 | 1.4 nM | 38.5% | 0.63 nM | – | 2 | 3.8 | 1.28 nM | – |
| O=C(N[C@@H]1CC[C@@]2(O)[C@H]3Cc4ccc(O)c5c4[C@@]2(CCN3CC2CC2)[C@H]1O5)c1cccc2c(C3CCCCC3)c[nH]c12 | 20.8 nM | 6.23% | 5.57 nM | inactive | 7.5 | 11.5 | 41.7 nM | – |
| O=C(N[C@@H]1CC[C@@]2(O)[C@H]3Cc4ccc(O)c5c4[C@@]2(CCN3CC2CC2)[C@H]1O5)c1cccc2c(-c3ccccc3)c[nH]c12 | 1.78 nM | 8.47% | 1.46 nM | inactive | 17.9 | 33.8 | 26.1 nM | – |
| CC(=O)c1c[nH]c2c(C(=O)N[C@H]3CC[C@@]4(O)[C@H]5Cc6ccc(O)c7c6[C@@]4(CCN5CC4CC4)[C@H]3O7)cccc12 | 5.21 nM | 9.81% | 0.43 nM | inactive | 14.9 | 25.4 | – | – |
| N#Cc1cc2cccc(C(=O)N[C@@H]3CC[C@@]4(O)[C@H]5Cc6ccc(O)c7c6[C@@]4(CCN5CC4CC4)[C@H]3O7)c2[nH]1 | 3.78 nM | 21.3% | 0.73 nM | – | 2.3 | 16.5 | 1.66 nM | – |
| O=C(N[C@H]1CC[C@@]2(O)[C@H]3Cc4ccc(O)c5c4[C@@]2(CCN3CC2CC2)[C@H]1O5)c1cccc2c([N+](=O)[O-])c[nH]c12 | 2.32 nM | 11.3% | 1.07 nM | inactive | – | – | 9.84 nM | – |
| CC(=O)Nc1c[nH]c2c(C(=O)N[C@H]3CC[C@@]4(O)[C@H]5Cc6ccc(O)c7c6[C@@]4(CCN5CC4CC4)[C@H]3O7)cccc12 | 1.48 nM | 9.97% | 0.23 nM | inactive | 9.4 | 23 | 2.1 nM | – |
| O=C(N[C@H]1CC[C@@]2(O)[C@H]3Cc4ccc(O)c5c4[C@@]2(CCN3CC2CC2)[C@H]1O5)c1cccc2cc(Cl)[nH]c12 | 1.82 nM | 14.8% | 0.65 nM | – | 4.2 | 2.8 | 2.73 nM | – |
| Cc1c[nH]c2c(C(=O)N[C@H]3CC[C@@]4(O)[C@H]5Cc6ccc(O)c7c6[C@@]4(CCN5CC4CC4)[C@H]3O7)cccc12 | 2.68 nM | 15.7% | 0.69 nM | Active | 6.1 | 20.1 | 4.2 nM | – |
| N#Cc1cc2cccc(C(=O)N[C@H]3CC[C@@]4(O)[C@H]5Cc6ccc(O)c7c6[C@@]4(CCN5CC4CC4)[C@H]3O7)c2[nH]1 | 3.58 nM | 14.4% | 0.87 nM | inactive | 8.2 | – | 7.1 nM | – |
| O=C(N[C@@H]1CC[C@@]2(O)[C@H]3Cc4ccc(O)c5c4[C@@]2(CCN3CC2CC2)[C@H]1O5)c1cccc2c(Br)c[nH]c12 | 1.05 nM | – | 0.7 nM | – | 1.6 | 16.7 | 1.08 nM | 70.4% |
| N#Cc1c[nH]c2c(C(=O)N[C@H]3CC[C@@]4(O)[C@H]5Cc6ccc(O)c7c6[C@@]4(CCN5CC4CC4)[C@H]3O7)cccc12 | 2.54 nM | 11.4% | 0.87 nM | inactive | – | 14 | 5.46 nM | – |
| O=C(N[C@H]1CC[C@@]2(O)[C@H]3Cc4ccc(O)c5c4[C@@]2(CCN3CC2CC2)[C@H]1O5)c1cccc2cc(Br)[nH]c12 | – | 13.3% | 0.48 nM | Active | 3.1 | 14 | 1.5 nM | – |
| O=C(N[C@H]1CC[C@@]2(O)[C@H]3Cc4ccc(O)c5c4[C@@]2(CCN3CC2CC2)[C@H]1O5)c1cccc2cc(-c3ccccc3)[nH]c12 | 2.07 nM | 7.44% | 2.45 nM | inactive | 2.6 | – | 6.42 nM | – |
